Source: ChEMBL document CHEMBL1128427, “Novel inhibitors of the nuclear factor of activated T cells (NFAT)-mediated transcription of beta-galactosidase: potential immunosuppressive and antiinflammatory agents” (J Med Chem, 1995)
Each block holds one molecule with its values, some of them ahead of it.

Experiments:
[1] = Inhibition of nuclear factor of activated T-cells (NFAT) mediated transcription of beta-galactosidase in J.NFATZ.1 cells; assay type: functional, cell-based, T-cell
Jurkat [2] = experiment: Binding affinity was measured on jurkat cell membrane using [3H3C] as radioligand.; assay type: functional, cell membranes, Homo sapiens
Jurkat [3] = experiment: Binding affinity was measured on jurkat cell membrane using [3H3C] as radioligand; assay type: functional, cell membranes, Homo sapiens
Jurkat [4] = experiment: Inhibition of beta-galactosidase as expression in J.NFATZ.1 cells at 10 uM mediated by nuclear factor of activated T-cells transcription; assay type: functional
Jurkat [5] = experiment: Concentration required to inhibit nuclear factor of activated T-cells mediated transcription of beta-galactosidases expression in J.NFATZ.1 cells; Not active; assay type: functional, cell-based
Summary of the method: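 J.NFATZ.1 cells, 1.25×10^5 per well, were stimulated with PMA (2 ng/mL final) and ionomycin (25 μM final) in the presence of compound (0.1% DMSO final). Incubation 5 h at 37 °C. Cells were lysed and incubated 1 h at 37 °C with 4-methylumbelliferyl β-D-galactoside (10 μg/mL final, pH 7.8). Fluorescence read at […]. IC50 obtained by four-parameter logistic fit.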

Structure (SMILES): CC(C)Cn1c(=O)n(C)c(=O)c2cn(C(c3ccccc3)c3ccccc3)cc21
- IC50 ([1]; T-cell): 1460 nM

Structure (SMILES): COc1ccc(Cn2cc3c(c2CN2CCOCC2)c(=O)n(C)c(=O)n3CC(C)C)cc1
- Ki (Jurkat [3]): 315 nM
- IC50 ([1]; T-cell): 800 nM

Structure (SMILES): COC(=O)c1ccc(CNc2ccc3c(c2)c(=O)n(C)c(=O)n3CC(C)C)cc1
- Inhibition (Jurkat [4]): 35%

Structure (SMILES): CC(C)Cn1c(=O)n(C)c(=O)c2cn([C@H](C)c3ccccc3)cc21
- Ki (Jurkat [3]): 562 nM
- IC50 ([1]; T-cell): 1200 nM

Structure (SMILES): CC(C)Cn1c(=O)n(C)c(=O)c2cc(OCc3ccccc3)ccc21
- IC50 ([1]; T-cell): 2500 nM

Structure (SMILES): CNC(=O)CCCn1c(=O)c2cn(Cc3cccc4ccccc34)cc2n(CC(C)C)c1=O
- IC50 (Jurkat [5]): Not Active

Structure (SMILES): CC(C)Cn1c(=O)n(C)c(=O)c2ccc(OCc3ccccc3)cc21
- IC50 ([1]; T-cell): 2050 nM

Structure (SMILES): CC(C)Cn1c(=O)n(C)c(=O)c2cc(CCc3ccccc3)ccc21
- IC50 ([1]; T-cell): 4030 nM

Structure (SMILES): CC(C)Cn1c(=O)n(C)c(=O)c2cc3c(cc21)O[C@H](c1ccccc1)O3
- IC50 ([1]; T-cell): 2250 nM

Structure (SMILES): CC(O)Cn1c(=O)n(C)c(=O)c2cn(Cc3cccc4ccccc34)cc21 (centres undefined)
- Ki (Jurkat [3]): 697 nM
- IC50 ([1]; T-cell): 3950 nM

Structure (SMILES): CC(C)Cn1c(=O)n(C)c(=O)c2cn([C@@H](C)c3ccccc3)cc21
- Ki (Jurkat [3]): 301 nM
- IC50 ([1]; T-cell): 1300 nM

Structure (SMILES): CC(C)Cn1c(=O)n(C)c(=O)c2cc(NCc3ccc(C(=O)O)cc3)ccc21
- Inhibition (Jurkat [4]): 30%

Structure (SMILES): Cn1c(=O)c2cn(Cc3cccc4ccccc34)cc2n(CC2CCCCC2)c1=O
- IC50 ([1]; T-cell): 1210 nM

Structure (SMILES): CC(C)Cn1c(=O)[nH]c(=O)c2cn(Cc3cccc4ccccc34)cc21
- IC50 ([1]; T-cell): 3000 nM

Structure (SMILES): CC(C)CCn1c(=O)n(C)c(=O)c2cn(Cc3cccc4ccccc34)cc21
- IC50 ([1]; T-cell): 815 nM

Structure (SMILES): CC(C)Cn1c(=O)n(C)c(=O)c2cc(NCc3ccccc3)ccc21
- IC50 ([1]; T-cell): 4470 nM

Structure (SMILES): CC(C)Cn1c(=O)n(C)c(=O)c2cc3c(cc21)O[C@](C)(c1ccccc1)O3
- IC50 ([1]; T-cell): 4480 nM

Structure (SMILES): CC(C)Cn1c(=O)n(C)c(=O)c2cn(Cc3ccc(C(F)(F)F)cc3)cc21
- IC50 ([1]; T-cell): 1300 nM

Structure (SMILES): CC(C)Cn1c(=O)n(C)c(=O)c2cn(Cc3ccccc3)cc21
- IC50 ([1]; T-cell): 870 nM

Structure (SMILES): CC(C)Cn1c(=O)n(C)c(=O)c2cn(Cc3cccc(Cl)c3Cl)cc21
- IC50 ([1]; T-cell): 1200 nM

Structure (SMILES): CC(C)Cn1c(=O)n(C)c(=O)c2ccc(NCc3ccccc3)cc21
- Inhibition (Jurkat [4]): 40%

Structure (SMILES): CC(C)Cn1c(=O)n(C)c(=O)c2cc(NCc3ccc(C(C)(C)C)cc3)ccc21
- Inhibition (Jurkat [4]): 34%

Structure (SMILES): CC(C)Cn1c(=O)n(C)c(=O)c2cc(NCc3ccccc3F)ccc21
- IC50 ([1]; T-cell): 1320 nM

Structure (SMILES): CCC(C)n1c(=O)n(C)c(=O)c2cn(C3Cc4cccc5cccc3c45)cc21 (stereo in doubt; 5g3)
- IC50 ([1]; t-cell): 17 nM

Structure (SMILES): CCC(C)n1c(=O)n(C)c(=O)c2cn(C3Cc4cccc5cccc3c45)cc21 (stereo in doubt; 5g4)
- IC50 ([1]; t-cell): 48 nM

Structure (SMILES): CCC(C)n1c(=O)n(C)c(=O)c2cn(C3Cc4cccc5cccc3c45)cc21 (stereo in doubt; 5g)
- IC50 ([1]; t-cell): 5.4 nM

More lines, main results first:

- IC50 ([1]; T-cell): 8 nM
Structure (SMILES): CC(C)Cn1c(=O)n(C)c(=O)c2cn(C3Cc4cccc5cccc3c45)cc21 (centres undefined)

- IC50 ([1]; T-cell): 190 nM
Structure (SMILES): CCCCOc1ccc(Cn2cc3c(=O)n(C)c(=O)n(CC(C)C)c3c2)cc1

- IC50 ([1]; T-cell): 260 nM
Structure (SMILES): CC(C)Cn1c(=O)n(C)c(=O)c2cn(Cc3ccccc3Cl)cc21
- Ki (Jurkat [2]): 122 nM

- IC50 ([1]; T-cell): 89 nM
Structure (SMILES): CSc1c2c(=O)n(C)c(=O)n(CC(C)C)c2cn1Cc1cccc2ccccc12

- IC50 ([1]; T-cell): 275 nM
Structure (SMILES): COc1cccc(Cn2cc3c(=O)n(C)c(=O)n(CC(C)C)c3c2)c1

- IC50 ([1]; T-cell): 360 nM
Structure (SMILES): COc1ccc(Cn2cc3c(c2SC)c(=O)n(C)c(=O)n3CC(C)C)cc1
- Ki (Jurkat [3]): 305 nM

- IC50 ([1]; T-cell): 435 nM
Structure (SMILES): CC(C)Cn1c(=O)n(C)c(=O)c2cn(Cc3ccc(Cl)cc3)cc21

- IC50 ([1]; T-cell): 26 nM
Structure (SMILES): CC(C)Cn1c(=O)n(C)c(=O)c2cn(Cc3cccc4ccccc34)cc21
- Ki (Jurkat [2]): 23 nM

- IC50 ([1]; T-cell): 90 nM
Structure (SMILES): CCn1c(=O)c2cn(Cc3cccc4ccccc34)cc2n(CC(C)C)c1=O

- IC50 ([1]; T-cell): 275 nM
Structure (SMILES): COc1ccccc1Cn1cc2c(=O)n(C)c(=O)n(CC(C)C)c2c1
- Ki (Jurkat [2]): 170 nM

- IC50 ([1]; T-cell): 440 nM
Structure (SMILES): CCn1c(=O)n(C)c(=O)c2cn(Cc3cccc4ccccc34)cc21

- IC50 ([1]; T-cell): 140 nM
Structure (SMILES): Cn1c(=O)c2cn(Cc3cccc4ccccc34)cc2n(CC2CC2)c1=O

- IC50 ([1]; T-cell): 150 nM
Structure (SMILES): Cc1c2c(cn1Cc1cccc3ccccc13)c(=O)n(C)c(=O)n2CC(C)C

- IC50 ([1]; T-cell): 378 nM
Structure (SMILES): COc1ccc(Cn2cc3c(=O)n(C)c(=O)n(CC(C)C)c3c2)cc1OC

- IC50 ([1]; T-cell): 75 nM
Structure (SMILES): CC(C)Cn1c(=O)n(C)c(=O)c2cn(Cc3ccc4ccccc4c3)cc21
- Ki (Jurkat [2]): 29.4 nM

- IC50 ([1]; T-cell): 21.5 nM
Structure (SMILES): CC(C)n1c(=O)n(C)c(=O)c2cn(Cc3cccc4ccccc34)cc21
- Ki (Jurkat [3]): 15.3 nM

- IC50 ([1]; T-cell): 260 nM
Structure (SMILES): CSc1ccc(Cn2cc3c(=O)n(C)c(=O)n(CC(C)C)c3c2)cc1

- IC50 ([1]; T-cell): 6 nM
Structure (SMILES): CC(C)Cn1c(=O)n(C)c(=O)c2c(SCCCO)n(Cc3cccc4ccccc34)cc21
- Ki (Jurkat [3]): 1.1 nM

- IC50 ([1]; T-cell): 660 nM
Structure (SMILES): CC(C)Cn1c(=O)[nH]c(=O)c2cn(C3Cc4cccc5cccc3c45)cc21 (centres undefined)
- Ki (Jurkat [3]): 454 nM

- IC50 ([1]; T-cell): 630 nM
Structure (SMILES): CC(C)Cn1c(=O)n(C)c(=O)c2cn(Cc3ccccc3F)cc21

- IC50 ([1]; T-cell): 640 nM
Structure (SMILES): CC(C)Cn1c(=O)n(C)c(=O)c2cn(Cc3ccc(O)cc3)cc21

- IC50 ([1]; T-cell): 320 nM
Structure (SMILES): Cc1ccc(Cn2cc3c(=O)n(C)c(=O)n(CC(C)C)c3c2)cc1

- IC50 ([1]; T-cell): 240 nM
Structure (SMILES): COc1ccc(Cn2cc3c(=O)n(C)c(=O)n(CC(C)C)c3c2)cc1

- IC50 ([1]; T-cell): 224 nM
Structure (SMILES): COc1cccc(Cn2cc3c(=O)n(C)c(=O)n(CC(C)C)c3c2)c1OC

- IC50 ([1]; T-cell): 166 nM
Structure (SMILES): COc1ccc(Cn2cc3c(=O)n(C)c(=O)n(CC(C)C)c3c2)cc1I

- IC50 ([1]; T-cell): 310 nM
Structure (SMILES): COc1ccc(Cn2cc3c(=O)n(C)c(=O)n(CC(C)C)c3c2)c(OC)c1
- Ki (Jurkat [3]): 88 nM

- IC50 ([1]; T-cell): 186 nM
Structure (SMILES): CC(C)Cn1c(=O)n(C)c(=O)c2cn(C3CCc4ccccc43)cc21 (centres undefined)

- IC50 ([1]; T-cell): 89 nM
Structure (SMILES): CC(C)Cn1c(=O)n(C)c(=O)c2cn(Cc3ccc(O)c(I)c3)cc21

- IC50 ([1]; T-cell): 312 nM
Structure (SMILES): CC(C)Cn1c(=O)n(C)c(=O)c2cn(C3Cc4ccccc4C3)cc21
- Ki (Jurkat [3]): 4.8 nM
